# Source: ChEMBL document CHEMBL1157359, “Binding of ceftobiprole and comparators to the penicillin-binding proteins of Escherichia coli, Pseudomonas aeruginosa, Staphylococcus aureus, and Streptococcus pneumoniae” (Antimicrob Agents Chemother, 2007)
# pIC50: −log10 of the molar value.
# Tests used:
# [1] = Inhibition of bocillin FL binding to Pseudomonas aeruginosa PAO1 penicillin-binding protein 1a
# In short: (§1)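 P. aeruginosa PAO1 PBPs were isolated and competed with 10 drug concentrations from 0.06 μg/ml to 32 μg/ml before Bocillin FL labeling. Bands were detected by fluorescence imaging. IC50 was taken as 50% inhibition of Bocillin FL binding versus the no-drug sample.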
# [2] = Inhibition of bocillin FL binding to Escherichia coli MC4100 penicillin-binding protein 6
# In short: (§2)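 Isolated E. coli MC4100 PBPs were competed with 10 drug concentrations from 0.016 μg/ml to 8 μg/ml, then labeled with Bocillin FL. Fluorescent PBP bands were imaged. IC50 is the concentration giving 50% inhibition of Bocillin FL binding to each PBP relative to a no-drug control.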
# [3] = Inhibition of bocillin FL binding to Escherichia coli MC4100 penicillin-binding protein 5; in short: as §2
# [4] = Inhibition of bocillin FL binding to Escherichia coli MC4100 penicillin-binding protein 4; in short: as §2
# [5] = Inhibition of bocillin FL binding to Escherichia coli MC4100 penicillin-binding protein 3; in short: as §2
# [6] = biological target: T1, Cell shape peptidoglycan synthetase penicillin-binding protein 2 (Escherichia coli, UniProt Q2TL65); assay: Inhibition of bocillin FL binding to Escherichia coli MC4100 penicillin-binding protein 2
# T1 sequence (Q2TL65 whole entry): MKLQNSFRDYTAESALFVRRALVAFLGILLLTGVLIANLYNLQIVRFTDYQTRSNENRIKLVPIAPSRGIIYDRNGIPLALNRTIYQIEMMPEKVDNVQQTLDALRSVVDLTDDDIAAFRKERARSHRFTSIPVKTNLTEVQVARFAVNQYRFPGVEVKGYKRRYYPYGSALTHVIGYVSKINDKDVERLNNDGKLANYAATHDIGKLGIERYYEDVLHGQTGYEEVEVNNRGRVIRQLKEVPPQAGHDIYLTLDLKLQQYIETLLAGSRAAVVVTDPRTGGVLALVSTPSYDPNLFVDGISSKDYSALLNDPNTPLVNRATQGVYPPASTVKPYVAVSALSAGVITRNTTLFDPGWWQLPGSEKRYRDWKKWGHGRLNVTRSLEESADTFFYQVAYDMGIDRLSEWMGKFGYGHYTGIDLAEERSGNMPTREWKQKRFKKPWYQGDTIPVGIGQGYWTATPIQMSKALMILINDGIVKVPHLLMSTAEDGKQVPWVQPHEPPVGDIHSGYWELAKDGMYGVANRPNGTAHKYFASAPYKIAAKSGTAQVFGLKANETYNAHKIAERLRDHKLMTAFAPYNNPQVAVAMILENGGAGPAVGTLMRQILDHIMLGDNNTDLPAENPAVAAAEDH
# In short: (§3)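 Isolated E. coli MC4100 PBPs; competition with drug at 10 concentrations, 0.016 μg/ml to 8 μg/ml, then Bocillin FL labeling. Gel bands visualized by imaging. IC50 is the concentration giving 50% inhibition of Bocillin FL binding relative to a no-drug control.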
# [7] = Inhibition of bocillin FL binding to Escherichia coli MC4100 penicillin-binding protein 1b; in short: as §2
# [8] = Inhibition of bocillin FL binding to Escherichia coli MC4100 penicillin-binding protein 1a; in short: as §3
# [9] = biological target: T2, Penicillin-binding protein 2 (Pseudomonas aeruginosa, UniProt Q9X6V3); assay: Inhibition of bocillin FL binding to Pseudomonas aeruginosa PAO1 penicillin-binding protein 2
# T2 sequence (Q9X6V3 whole entry): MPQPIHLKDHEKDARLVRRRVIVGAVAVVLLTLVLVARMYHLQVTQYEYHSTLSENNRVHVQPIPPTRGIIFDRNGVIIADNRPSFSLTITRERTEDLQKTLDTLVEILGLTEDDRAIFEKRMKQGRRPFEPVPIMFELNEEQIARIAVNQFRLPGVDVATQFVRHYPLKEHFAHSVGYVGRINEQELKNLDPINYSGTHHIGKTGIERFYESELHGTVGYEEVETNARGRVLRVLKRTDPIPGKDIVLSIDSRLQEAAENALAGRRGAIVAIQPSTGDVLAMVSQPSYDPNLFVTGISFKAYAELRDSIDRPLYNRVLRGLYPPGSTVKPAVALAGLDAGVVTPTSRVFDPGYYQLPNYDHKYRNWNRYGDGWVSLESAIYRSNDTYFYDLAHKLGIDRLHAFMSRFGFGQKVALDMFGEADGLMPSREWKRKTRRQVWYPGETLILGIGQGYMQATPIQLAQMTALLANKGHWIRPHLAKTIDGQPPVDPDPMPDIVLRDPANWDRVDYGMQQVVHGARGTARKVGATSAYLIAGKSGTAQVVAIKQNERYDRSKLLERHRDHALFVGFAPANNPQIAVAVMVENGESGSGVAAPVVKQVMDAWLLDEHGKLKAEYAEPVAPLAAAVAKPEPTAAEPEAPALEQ
# In short: (§4)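 Isolated P. aeruginosa PAO1 PBPs; drug added at 10 concentrations, 0.06 μg/ml to 32 μg/ml, before Bocillin FL labeling. Labeled PBPs imaged. IC50 is the drug level cutting Bocillin FL binding by 50% versus a no-drug sample.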
# [10] = biological target: Penicillin-binding protein 3 (Pseudomonas aeruginosa, UniProt Q51504); assay: Inhibition of bocillin FL binding to Pseudomonas aeruginosa PAO1 penicillin-binding protein 3; in short: as §4
# [11] = Inhibition of bocillin FL binding to Pseudomonas aeruginosa PAO1 penicillin-binding protein 4; in short: as §1
# [12] = Inhibition of bocillin FL binding to Pseudomonas aeruginosa PAO1 penicillin-binding protein 5/6; in short: as §4
# [13] = biological target: T3, Penicillin-binding protein 1B (Pseudomonas aeruginosa, UniProt Q9X6W0); assay: Inhibition of bocillin FL binding to Pseudomonas aeruginosa PAO1 penicillin-binding protein 1b; in short: as §4
# T3 sequence (Q9X6W0 whole entry): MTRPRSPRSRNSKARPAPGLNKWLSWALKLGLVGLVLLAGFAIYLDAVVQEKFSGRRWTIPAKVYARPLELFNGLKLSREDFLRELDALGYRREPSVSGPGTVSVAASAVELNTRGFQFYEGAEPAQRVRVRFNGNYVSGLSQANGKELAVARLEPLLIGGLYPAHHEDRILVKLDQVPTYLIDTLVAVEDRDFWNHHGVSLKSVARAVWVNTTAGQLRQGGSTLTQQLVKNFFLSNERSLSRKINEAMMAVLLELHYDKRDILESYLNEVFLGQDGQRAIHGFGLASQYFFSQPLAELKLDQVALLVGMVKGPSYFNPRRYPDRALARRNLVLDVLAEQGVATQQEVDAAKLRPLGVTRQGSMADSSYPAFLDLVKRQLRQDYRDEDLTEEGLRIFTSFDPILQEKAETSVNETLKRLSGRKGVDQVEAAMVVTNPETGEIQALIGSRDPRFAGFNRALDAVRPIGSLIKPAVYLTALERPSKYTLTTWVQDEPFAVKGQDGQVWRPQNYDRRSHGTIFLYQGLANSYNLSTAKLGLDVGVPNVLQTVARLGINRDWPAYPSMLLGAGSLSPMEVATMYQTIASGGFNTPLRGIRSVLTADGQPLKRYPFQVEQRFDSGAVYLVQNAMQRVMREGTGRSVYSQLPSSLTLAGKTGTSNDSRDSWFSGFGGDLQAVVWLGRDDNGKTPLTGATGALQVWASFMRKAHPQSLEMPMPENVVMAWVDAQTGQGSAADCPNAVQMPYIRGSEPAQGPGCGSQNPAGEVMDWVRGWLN
# Sequence of Penicillin-binding protein 3 (Q51504 whole entry): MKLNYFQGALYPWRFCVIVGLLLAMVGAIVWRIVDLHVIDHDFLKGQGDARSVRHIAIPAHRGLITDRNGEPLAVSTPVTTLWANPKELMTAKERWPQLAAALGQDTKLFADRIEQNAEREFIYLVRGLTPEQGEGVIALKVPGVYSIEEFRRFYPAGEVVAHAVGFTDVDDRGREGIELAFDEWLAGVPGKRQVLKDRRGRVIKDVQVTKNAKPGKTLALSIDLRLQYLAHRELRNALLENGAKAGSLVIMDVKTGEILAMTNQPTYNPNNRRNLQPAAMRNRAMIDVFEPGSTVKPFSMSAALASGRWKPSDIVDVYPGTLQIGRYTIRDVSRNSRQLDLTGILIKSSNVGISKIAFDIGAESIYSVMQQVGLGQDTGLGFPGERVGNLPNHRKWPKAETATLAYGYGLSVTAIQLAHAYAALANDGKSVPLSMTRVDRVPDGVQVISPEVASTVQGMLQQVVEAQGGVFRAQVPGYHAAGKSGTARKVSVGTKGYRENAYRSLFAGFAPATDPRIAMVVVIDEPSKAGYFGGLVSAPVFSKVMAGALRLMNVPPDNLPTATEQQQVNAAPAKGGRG
Structure (SMILES),IC50 [1] [µg/mL],IC50 [2] [µg/mL],IC50 [3] [µg/mL],IC50 [4] [µg/mL],IC50 [5] [µg/mL],pIC50 [6],IC50 [7] [µg/mL],IC50 [8] [µg/mL],pIC50 [9],pIC50 [10],IC50 [11] [µg/mL],IC50 [12] [µg/mL],pIC50 [13]
CO/N=C(\C(=O)N[C@@H]1C(=O)N2C(C(=O)[O-])=C(C[N+]3(C)CCCC3)CS[C@H]12)c1csc(N)n1,0.1,> 4,> 4,> 4,0.1,5.90,3.7,2,4.78,6.68,0.3,> 32,–
C[C@@H](O)[C@H]1C(=O)N2C(C(=O)O)=C(SCCNC=N)C[C@H]12 [IMIPENEM ANHYDROUS],0.5,0.1,0.5,0.01,8,7.48,0.5,0.5,6.48,6.48,0.01,2,5.78
C[C@H]1[C@H](NC(=O)/C(=N\OC(C)(C)C(=O)O)c2csc(N)n2)C(=O)N1S(=O)(=O)O (stereo in doubt) [AZTREONAM],2,> 8,> 8,> 8,0.03,< 4.74,> 8,> 8,4.43,7.16,16,> 16,–
